In the EternaBench riboswitch data:

System: MS2 coat protein
Assay: apparent Kd, MS2 coat protein; higher = weaker binding; RNA-MaP array; FMN 200 µM where present
How it was run: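 The apparent Kd comes from binding curves fitted cluster by cluster, filtered, and summarised as a median. Those curves followed SNAP-549-labelled MS2 coat protein from 0.7 or 1.5 nM, doubling to 3 µM, on Illumina sequencing-chip clusters where stalled E. coli RNA polymerase had transcribed the designs, without and then with constant ligand. The buffer was 100 mM Tris-HCl pH 7.5, 80 mM KCl, 4 mM MgCl2, BSA, DTT, yeast tRNA and Tween-20, and green signal was normalised to red-channel RNA signal and control-cluster median Fmax.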

[1] = designed as: ON switch for flavin mononucleotide, no ligand
[2] = ligand present: flavin mononucleotide, designed as: ON switch for flavin mononucleotide
[3] = designed as: OFF switch for flavin mononucleotide, no ligand
[4] = ligand present: flavin mononucleotide, designed as: OFF switch for flavin mononucleotide

AAUGAGACCGCAGGAUAUCCACAUGAGGAUCACCCAUGUUCUCAGAUCAGAAGCACGAUCUGCGAGGAGAAGGGCGACCUCAUA
apparent Kd [1]: 563 nM | apparent Kd [2]: 37.6 nM

AAUGGGCACCAGAAGGACAUGAGGAUCACCCAUGUAGGAUAUGGGCGUUGAAGAUGUCUGAACGAGUUGCUGGAAGGAUAUGGG
apparent Kd [1]: 305 nM | apparent Kd [2]: 41 nM

AAUGGUGGAGGAUAUACAUGAGGAUCACCCAUGUAAAUCACACAUGUGGUCAACGCAUGUAGAAGGCCACUAAA
apparent Kd [3]: 62.5 nM | apparent Kd [4]: 104 nM

AAUGUGUCAGGAUAUUGUUAGUUUAGUUGUUUGUAUUAGUUCGAGAAGGGACAUGAGGAUCACCCAUGUUGUAA
apparent Kd [3]: 40.1 nM | apparent Kd [4]: 31.9 nM

AAUGUGUCAGGAUAUUGUUAGUUUAGUUGUUUGUAUUAGUUCGAGAAGGGACAUGAGGAUCACCCAUGUUGUUA
apparent Kd [3]: 36.4 nM | apparent Kd [4]: 29.1 nM

AAUGUGUGUCGAGGAUAUAUAACAUGACAACAAACACAUACAUGAGGAUCACCCAUGUCCCAUGUAUAGAAGGCGAUAUAUAUA
apparent Kd [1]: 310 nM | apparent Kd [2]: 1120 nM

AAUUAAUUAAUACAUGAGGAUCACCCAUGUAAUUAUUAGAUCUAGGAUAUCAGCUCGAAUAGAGCUGAGAAGGAGAUCACAUGU
apparent Kd [1]: 19.4 nM | apparent Kd [2]: 15 nM

AAUUACAUGUAGAAGGUACUUUCAUAAGUGUUGUAAGGAUAUACCAAUUUAUUAGUUUUAAAGAUACAUGAGGAUCACCCAUGU
apparent Kd [1]: 8.59 nM | apparent Kd [2]: 8.18 nM

AAUUAUUAUUGAGGAUAUCGUAUUGAAACAAUACGAGAAGGCGGGAUAAACAUGAGGAUCACCCAUGUGAGCCUGAUGCUUGUG
apparent Kd [3]: 18.1 nM | apparent Kd [4]: 16.5 nM

AAUUAUUGAUGAGGAUAUUGUGGUGAAACACGACAAGAAGGCAUUAUUCACAUGAGGAUCACCCAUGUGAGCCUGAUGCAUAUA
apparent Kd [3]: 14.5 nM | apparent Kd [4]: 13.9 nM

AAUUAUUGAUGAGGAUAUUGUGGUGAAACACGACGAGAAGGCAUAUGUCACAUGAGGAUCACCCAUGUGAGCCUUGUGCAUAUA
apparent Kd [3]: 19.9 nM | apparent Kd [4]: 18.9 nM

AAUUAUUUACAGAAGGAGUUAAAAGGAGUAUUACUAGGAUAUGUUCACAUGAGGAUCACCCAUGUCAUAUUGGGAUUUAUUUUU
apparent Kd [3]: 22.5 nM | apparent Kd [4]: 22.6 nM

AAUUAUUUGUAGAAGGAAGGAGAUUUUGUAUUCUUAGGAUAUACUAUUACAUGAGGAUCACCCAUGUUUGAAGGGUUGCUAUGU
apparent Kd [3]: 74.2 nM | apparent Kd [4]: 82.2 nM

AAUUAUUUUUGAGGAUAUGGUGGUGAAACACCACCAGAAGGCGAAAUAAACAUGAGGAUCACCCAUGUGAGCCUGAUGCUUAUG
apparent Kd [3]: 21.1 nM | apparent Kd [4]: 55.8 nM

AAUUAUUUUUGAGGAUAUUGUGGUGAAACACCACAAGAAGGCAAGAUACACAUGAGGAUCACCCAUGUGAGCCUGAUGCUUAUG
apparent Kd [3]: 17.1 nM | apparent Kd [4]: 21.3 nM

AAUUCACAUGAGGAUCACCCAUGUCAGGAUAUGGUUUCACGUUUUUCUUUGCUUGAGGCCAGAAGGGACAGCUA
apparent Kd [3]: 62.8 nM | apparent Kd [4]: 68.5 nM

AAUUCUAGGGUCAGCCUUAACACAUGAGGAUCACCCAUGUACAGAAGGCGAAGCAAAUGGACACUCGAGGAUAUGUACACUCCG
apparent Kd [3]: 6.22 nM | apparent Kd [4]: 8.01 nM

AAUUGAAACGUAGGAUAUCGCACAAAUCUAAAACGAGAAGGACGUACAUGAGGAUCACCCAUGUUAAAUGGUGUAGAUUAGAUG
apparent Kd [3]: 543 nM | apparent Kd [4]: 636 nM

AAUUGAAACGUAGGAUAUCGCUAUAAAUUAACACGAGAAGGACGUACAUGAGGAUCACCCAUGUUAAAUGGUGUAGUUUAGUUG
apparent Kd [3]: 32.8 nM | apparent Kd [4]: 95.5 nM

AAUUGACCUGUCAGGAUAUAGAGGGAGACUUACAUCUAGAAGGGACAUGAGGAUCACCCAUGUCAGUUGAGACA
apparent Kd [3]: 19.8 nM | apparent Kd [4]: 22.6 nM

AAUUGAGAGCAGGAUAUAUUCCUGAUGUAUGAAGUAGAAGGGCUCACAUGAGGAUCACCCAUGUGAUCCUGAAU
apparent Kd [3]: 16.1 nM | apparent Kd [4]: 18 nM

AAUUUACAUGAGGAUCACCCAUGUCAGGAUAUGGUUUUAUUUUUUUUUUUUUUUGAUUCCAGAAGGGACAGUUA
apparent Kd [3]: 21.1 nM | apparent Kd [4]: 19.7 nM

AAUUUACAUGAGGAUCACCCAUGUGAGGAUAUGAUACUAUGUACUUCGGUACAUAGUAUCAGAAGGCAUGUGGA
apparent Kd [3]: 129 nM | apparent Kd [4]: 37.1 nM

AAUUUUUAACAGAAGGCGUUUAUAGUUAAGUUACGAGGAUAUGUUUUACAUGAGGAUCACCCAUGUUACUAGGGUAGUAUAUAU
apparent Kd [1]: 42.4 nM | apparent Kd [2]: 30.8 nM

ACAAAGGUAGGAUAUCGGACUAUGGACAUGAGGAUCACCCAUGUGCGUCCAAUGCCCAACCGAGAAGGACCAACAG
apparent Kd [3]: 47.1 nM | apparent Kd [4]: 89 nM

ACAAAUGGAGGAUAUACAUGAGGAUCACCCAUGUAUAUCCUACAUGUGUGAUAAUAAUGUAGAAGGCCAUUUGA
apparent Kd [3]: 13.7 nM | apparent Kd [4]: 12 nM

ACAAAUGGAGGAUAUACAUGAGGAUCACCCAUGUUUAUCCUACAUAUGUGAUCCUCAUGUAGAAGGCCAUUUGA
apparent Kd [3]: 11.4 nM | apparent Kd [4]: 10.8 nM
